Consider four compounds from ChEMBL document CHEMBL4811231, “Discovery and structural optimization of 3-O-β-chacotriosyl oleanane-type triterpenoids as potent entry inhibitors of SARS-CoV-2 virus infections” (Eur J Med Chem, 2021).

Calls of active or inactive are those of the source. No cut-off for these calls is given here.

The test system of the assay is Vesicular stomatitis virus. Kind of assay: Antiviral activity against pseudotype VSV harbouring glycoprotein infected human 293T/ACE2 cells assessed as inhibition of viral infection measured after 48 hrs by luciferase reporter gene assay. It counts as functional, organism-based. The procedure, abridged: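 293T-ACE2 cells (20,000/well) were seeded and treated 24 h later with graded compound concentrations mixed with pseudovirus supernatant, then incubated 48 h. The HIV-based pseudovirus (pNL4-3.Luc.R-E-) carried SARS-CoV-2 S or VSV-G and was made by co-transfecting HEK293T cells; supernatant was harvested at 48 h and filtered (0.45 µm). Read-out was luciferase activity in cell lysates. Sal-C was the positive control.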
For the compound `C[C@@H]1O[C@@H](O[C@H]2[C@H](O[C@H]3CC[C@]4(C)[C@H]5CC=C6[C@@H]7CC(C)(C)CC[C@]7(C(=O)NCc7ccccc7F)CC[C@@]6(C)[C@]5(C)CC[C@H]4C3(C)C)O[C@H](CO)[C@@H](O[C@@H]3O[C@@H](C)[C@H](O)[C@@H](O)[C@H]3O)[C@@H]2O)[C@H](O)[C@H](O)[C@H]1O`, the inhibition result is “inactive”.

As for `C[C@@H]1O[C@@H](O[C@H]2[C@H](O[C@H]3CC[C@]4(C)[C@H]5CC=C6[C@@H]7CC(C)(C)CC[C@]7(C(=O)NCc7cccs7)CC[C@@]6(C)[C@]5(C)CC[C@H]4C3(C)C)O[C@H](CO)[C@@H](O[C@@H]3O[C@@H](C)[C@H](O)[C@@H](O)[C@H]3O)[C@@H]2O)[C@H](O)[C@H](O)[C@H]1O`, the inhibition result was “inactive”.

Take `C[C@@H]1O[C@@H](O[C@H]2[C@H](O[C@H]3CC[C@]4(C)[C@H]5CC=C6[C@@H]7CC(C)(C)CC[C@]7(C(=O)NCc7ccccc7)CC[C@@]6(C)[C@]5(C)CC[C@H]4C3(C)C)O[C@H](CO)[C@@H](O[C@@H]3O[C@@H](C)[C@H](O)[C@@H](O)[C@H]3O)[C@@H]2O)[C@H](O)[C@H](O)[C@H]1O`: the inhibition result is “inactive”.

On to `COc1ccccc1NC(=O)[C@]12CCC(C)(C)C[C@H]1C1=CC[C@@H]3[C@@]4(C)CC[C@H](O[C@@H]5O[C@H](CO)[C@@H](O[C@@H]6O[C@@H](C)[C@H](O)[C@@H](O)[C@H]6O)[C@H](O)[C@H]5O[C@@H]5O[C@@H](C)[C@H](O)[C@@H](O)[C@H]5O)C(C)(C)[C@@H]4CC[C@@]3(C)[C@]1(C)CC2`, for which the inhibition result was “inactive”.
